In ChEMBL document CHEMBL4837242, “Discovery of Irbesartan Derivatives as BLT2 Agonists by Virtual Screening” (ACS Med Chem Lett, 2021):
Active and inactive are the calls of the source. The rule behind the calls is not given here.

Legend:
[1] = target: T1, Leukotriene B4 receptor 2 (Homo sapiens, UniProt Q9NPC1); assay: Agonist activity at human BLT2 overexpressed in CHO-K1 cells assessed as accumulation of inositol monophosphate measured after 90 mins by HTRF assay; type: functional, cell-based
T1 sequence (Q9NPC1 whole entry): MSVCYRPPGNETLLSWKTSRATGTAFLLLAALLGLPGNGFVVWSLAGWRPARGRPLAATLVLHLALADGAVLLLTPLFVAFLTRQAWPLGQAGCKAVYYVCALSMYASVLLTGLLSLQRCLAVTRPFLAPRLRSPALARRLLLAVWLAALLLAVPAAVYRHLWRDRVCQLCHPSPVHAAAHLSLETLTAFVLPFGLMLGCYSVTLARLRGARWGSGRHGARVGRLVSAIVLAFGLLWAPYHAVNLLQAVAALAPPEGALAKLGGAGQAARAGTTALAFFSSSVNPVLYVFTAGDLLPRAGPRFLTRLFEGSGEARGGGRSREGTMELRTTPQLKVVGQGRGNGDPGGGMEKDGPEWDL

HepG2 = assay: (§1) Cytotoxicity against human HepG2 cells assessed as cell survival rate at 50 uM measured after 3 days by Celltiter-glo assay relative to control; type: cell-based; settings: hepg2, 72 h, 50 µM
How it was run: (§2)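 Hep-G2 cells exposed to 50 μM compound for 3 days; ATP content measured by CellTiter-Glo luminescence as an index of metabolic activity and survival; live rate expressed as percent of DMSO control.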

[2] = target: Leukotriene B4 receptor 1 (Homo sapiens) (UniProt Q15722); assay: Agonist activity at human BLT1 overexpressed in CHO-K1 cells assessed as accumulation of inositol monophosphate measured after 90 mins by HTRF assay; type: functional, cell-based
Sequence of Leukotriene B4 receptor 1 (Homo sapiens) (Q15722 whole entry): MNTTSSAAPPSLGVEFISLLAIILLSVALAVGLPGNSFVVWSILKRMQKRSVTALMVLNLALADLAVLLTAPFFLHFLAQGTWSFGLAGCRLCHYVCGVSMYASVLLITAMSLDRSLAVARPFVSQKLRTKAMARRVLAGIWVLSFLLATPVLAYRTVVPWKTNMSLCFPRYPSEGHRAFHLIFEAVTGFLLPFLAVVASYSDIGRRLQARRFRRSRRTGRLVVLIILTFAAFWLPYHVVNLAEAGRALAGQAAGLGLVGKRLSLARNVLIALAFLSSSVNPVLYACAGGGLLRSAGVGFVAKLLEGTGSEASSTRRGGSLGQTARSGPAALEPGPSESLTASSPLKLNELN
How it was run: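 IP-One accumulation assay run in agonist mode, read-out inositol monophosphate as a measure of Gq activation; LTB₄ as reference agonist and positive control. EC₅₀ determinations done at least twice (n = 2).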

[3] = target: T2, Type-1 angiotensin II receptor (Homo sapiens, UniProt P30556); assay: Antagonist activity at human AT1 overexpressed in CHO-K1 cells in presence of 10 nM [Val5-angiotensin II measured after 90 mins by HTRF based IP-one assay; type: functional, cell-based
T2 sequence (P30556 whole entry): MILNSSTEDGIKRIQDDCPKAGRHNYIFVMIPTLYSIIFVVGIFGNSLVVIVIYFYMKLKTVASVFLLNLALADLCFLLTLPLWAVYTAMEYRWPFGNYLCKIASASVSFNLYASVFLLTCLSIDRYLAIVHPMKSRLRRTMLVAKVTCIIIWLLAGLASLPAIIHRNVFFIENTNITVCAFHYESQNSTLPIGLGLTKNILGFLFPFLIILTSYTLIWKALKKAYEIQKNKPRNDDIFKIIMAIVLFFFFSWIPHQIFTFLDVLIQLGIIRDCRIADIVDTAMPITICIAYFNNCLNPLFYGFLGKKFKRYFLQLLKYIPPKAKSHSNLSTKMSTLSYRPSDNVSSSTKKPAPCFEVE
How it was run: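 IP-One assay in antagonist mode, [Val⁵]-angiotensin II held constant at 10 nM; IP-1 accumulation read out. IC₅₀ with SEM from at least two runs (n = 2).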

HCT-116 [4] = assay: Induction of cell proliferation in human HCT-116 cells at 0.03 uM measured after 24 hrs by celltiter blue reagent based fluorescent assay; type: functional
How it was run: (§3)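 HCT116 seeded at 5 × 10³ cells/well, grown 72 h, then treated 24 h with compound alone or with BLT2 antagonist Ly255283 (1 μM); CellTiterBlue added for the final 4 h, resorufin fluorescence read. Mean ± SEM, n = 3.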

[5] = as §1; type: cell-based; settings: HepG2 cells, read-out: Activity; how it was run: as §2
HCT-116 [6] = assay: Induction of cell proliferation in human HCT-116 cells at 0.1 to 1 uM measured after 24 hrs by celltiter blue reagent based fluorescent assay; type: functional; how it was run: as §3

| EC50 ([1]; read-out: EC50) | EC50 ([1]; cho-k1) | Activity [2] | IC50 ([3]; read-out: IC50) | Compound | also measured |
| --- | --- | --- | --- | --- | --- |
| – | Not Active | inactive | – | O=C(O)c1ccccc1-c1ccc(CN2C(=O)C3(CCCC3)N=C2CCc2ccccc2)cc1 | Activity (HepG2): Non-Toxic; IC50 ([3]; cho-k1): Not Active |
| 410 nM | – | inactive | – | CCCCC1=NC2(CCCC2)C(=O)N1Cc1ccc(-c2ccccc2-c2nnn[nH]2)cc1 [IRBESARTAN] | Activity (HCT-116 [4]): 88% |
| 24200 nM | – | inactive | 7750 nM | CCCCC1NC(=O)C2(CCCC2)N1Cc1ccc(-c2ccccc2C(=O)O)cc1 (stereo not given) | Activity (HepG2): Non-Toxic |
| 7500 nM | – | inactive | 10000 nM | CCCC[C@H]1N(Cc2ccc(-c3ccccc3-c3nnn[nH]3)cc2)C(=O)[C@H]2CCCN21 | viability at 72 h, 50 µM [5]: 88% |
| – | Not Active | inactive | > 10000 nM | O=C(O)c1ccccc1-c1ccc(CN2C(=O)C3(CCCC3)N=C2c2ccccc2)cc1 | Activity (HepG2): Non-Toxic |
| – | – | – | 8650 nM | O=C(O)c1ccccc1-c1ccc(CN2C(=O)C3(CCCC3)N=C2Cc2ccccc2)cc1 | viability at 72 h, 50 µM [5]: 79% |
| 860 nM | – | inactive | 155 nM | CCCCC1=NC2(CCCCC2)C(=O)N1Cc1ccc(-c2ccccc2C(=O)O)cc1 | – |
| – | – | – | 190 nM | CCCCC1=NC2(CCCC2)C(=O)N1Cc1ccc(-c2ccccc2C(=O)O)cc1 | – |
| – | Not Active | inactive | 1010 nM | CCCC[C@@H]1N(Cc2ccc(-c3ccccc3-c3nnn[nH]3)cc2)C(=O)[C@@H]2CCCN12 | viability at 72 h, 50 µM [5]: 89% |

More lines, now with the values behind:

| Compound | EC50 ([1]; read-out: EC50) | EC50 ([1]; cho-k1) | Activity [2] | IC50 ([3]; read-out: IC50) | also measured |
| --- | --- | --- | --- | --- | --- |
| CCOc1nc2cccc(C(=O)O)c2n1Cc1ccc(-c2ccccc2-c2nnn[nH]2)cc1 | 15000 nM | – | – | – | – |
| CCOc1nc2cccc(C(=O)O)c2n1Cc1ccc(-c2ccccc2-c2noc(=O)[nH]2)cc1 [AZILSARTAN] | – | Not Active | – | – | – |
| O=C(O)Cn1c2c(c3cc(F)ccc31)CN(C(=O)c1cccc3ccccc13)CC2 [SETIPIPRANT] | – | Not Active | – | – | – |
| CCCCC1=NC(C)(C(C)C)C(=O)N1Cc1ccc(-c2ccccc2-c2nnn[nH]2)cc1 (stereo not given) | 67.6 nM | – | inactive | 15 nM | Activity (HCT-116 [4]): Active; Activity (HepG2): Non-Toxic |
| C[C@H](CCC(=O)O)[C@H]1CC[C@H]2[C@@H]3[C@H](O)C[C@@H]4C[C@H](O)CC[C@]4(C)[C@H]3CC[C@]12C [CHENODIOL] | – | Not Active | – | – | – |
| CCCCC1(C2CCCC2)Cc2cc(OCCCC(=O)O)c(Cl)c(Cl)c2C1=O (stereo not given) | – | Not Active | – | – | – |
| O=C(O)COc1ccc(C(=O)c2cccs2)c(Cl)c1Cl | – | Not Active | – | – | – |
| CCCCC1=NC(C)(C)C(=O)N1Cc1ccc(-c2ccccc2-c2nnn[nH]2)cc1 | 8140 nM | – | inactive | 32 nM | viability at 72 h, 50 µM [5]: 56% |
| CSc1ccc(C(=O)/C=C/c2cc(C)c(OC(C)(C)C(=O)O)c(C)c2)cc1 [ELAFIBRANOR] | – | Not Active | – | – | – |
| CCCCC1NC(C)(C)C(=O)N1Cc1ccc(-c2ccccc2-c2nnn[nH]2)cc1 (stereo not given) | – | – | – | 390 nM | viability at 72 h, 50 µM [5]: 77% |
| CCCCC(=O)N(Cc1ccc(-c2ccccc2C(=O)O)cc1)c1ccccc1 | – | – | – | – | Activity (HCT-116 [4]): Active |
| CC(C(=O)O)c1ccc2c(c1)CC(=O)c1ccccc1S2 (stereo not given) [ZALTOPROFEN] | – | Not Active | – | – | – |
| CCc1cc(C(C)=O)c(O)cc1OCCCCCC(C)(C)c1nn[nH]n1 | – | – | – | – | Activity (HCT-116 [6]): inactive |
| CCCCC1=NC(C)(c2ccccc2)C(=O)N1Cc1ccc(-c2ccccc2-c2nnn[nH]2)cc1 (stereo not given) | 550 nM | – | inactive | 25 nM | viability at 72 h, 50 µM [5]: 56% |
| CCCCC(=O)N(Cc1ccc(-c2ccccc2-c2nnn[nH]2)cc1)[C@H](C(=O)O)C(C)C | 16000 nM | – | – | – | – |
